pEC50, pIC50: −log10 of the molar value.
Legend:
[1] = target: T1, Poly(ADP-ribose) glycohydrolase (Homo sapiens, UniProt Q86W56); experiment: Inhibition of PARG in human HeLa cells assessed as induction of MMS-induced PAR chains preincubated for 1 hr followed by MMS addition and measured after 1 hr by Alexofluor 488-conjugated secondary antibody and Hoechst 33342 staining based assay; assay type: cell-based
Procedure, shortened: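 Acute (1 h) cell-based proof-of-mechanism assay measuring persistence of PAR chains, i.e. blockade of PARG-mediated PAR degradation, across a dose range. EC50 values are means of at least 4 independent measurements, with standard deviations.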

[2] = Efflux ratio of apparent permeability in human Caco2 cells; conditions: Caco-2
[3] = Half life in CD1 mouse at 1 mg/kg, iv administered as single dose by LC-MS/MS analysis; assay type: ADME, organism-based; conditions: in vivo
Procedure, shortened: (§1)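 Male CD-1 mice (n = 2) received a single intravenous dose at a nominal 1 mg/kg.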

Cytochrome P450 2D6 = Cytochrome P450 2D6 (Homo sapiens, UniProt P10635); experiment: Inhibition of CYP2D6 (unknown origin); assay type: ADME
Cytochrome P450 2D6, sequence (P10635 whole entry): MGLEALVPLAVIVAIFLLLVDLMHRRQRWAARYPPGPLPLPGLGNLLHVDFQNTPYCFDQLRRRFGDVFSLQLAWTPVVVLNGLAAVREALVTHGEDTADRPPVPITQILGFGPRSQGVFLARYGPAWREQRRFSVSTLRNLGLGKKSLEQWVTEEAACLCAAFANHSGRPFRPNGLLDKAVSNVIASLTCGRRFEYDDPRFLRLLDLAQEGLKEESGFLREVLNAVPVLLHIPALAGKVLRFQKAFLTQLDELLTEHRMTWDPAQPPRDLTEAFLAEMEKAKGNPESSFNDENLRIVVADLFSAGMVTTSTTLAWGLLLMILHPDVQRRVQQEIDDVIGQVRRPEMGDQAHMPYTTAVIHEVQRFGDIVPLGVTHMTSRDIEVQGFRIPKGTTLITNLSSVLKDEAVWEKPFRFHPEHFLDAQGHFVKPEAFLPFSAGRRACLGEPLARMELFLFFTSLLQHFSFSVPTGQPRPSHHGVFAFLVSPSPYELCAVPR

[4] = Volume of distribution in CD1 mouse at 1 mg/kg, iv administered as single dose by LC-MS/MS analysis; assay type: ADME, organism-based; conditions: in vivo; procedure, shortened: as §1
[5] = test system: PARG (human, full length); experiment: Selectivity ratio of cytotoxicity for human HeLa cells to EC50 for human full length PARG; assay type: toxicity, cell-based
Cytochrome P450 2C19 = Cytochrome P450 2C19 (Homo sapiens, UniProt P33261); experiment: Inhibition of CYP2C19 (unknown origin); assay type: ADME
Cytochrome P450 2C19, sequence (P33261 whole entry): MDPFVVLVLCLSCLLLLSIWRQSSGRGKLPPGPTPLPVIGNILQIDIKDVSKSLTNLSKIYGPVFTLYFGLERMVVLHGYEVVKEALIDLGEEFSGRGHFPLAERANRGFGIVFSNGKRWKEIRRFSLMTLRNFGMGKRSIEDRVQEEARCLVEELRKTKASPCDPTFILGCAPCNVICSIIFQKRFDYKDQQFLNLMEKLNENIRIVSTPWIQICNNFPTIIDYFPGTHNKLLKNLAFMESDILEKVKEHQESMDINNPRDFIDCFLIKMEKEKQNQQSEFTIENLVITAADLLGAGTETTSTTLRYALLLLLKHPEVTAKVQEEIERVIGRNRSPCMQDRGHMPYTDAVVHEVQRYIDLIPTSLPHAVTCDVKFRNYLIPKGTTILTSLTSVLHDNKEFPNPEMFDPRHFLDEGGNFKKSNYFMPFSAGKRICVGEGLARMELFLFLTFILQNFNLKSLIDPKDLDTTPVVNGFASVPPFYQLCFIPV

[6] = Oral bioavailability in CD1 mouse at 5 mg/kg administered as single dose by LC-MS/MS analysis; assay type: ADME, organism-based; conditions: in vivo
Procedure, shortened: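 Male CD-1 mice (n = 2) were dosed orally at a nominal 5 mg/kg, with a separate intravenous group (n = 2) at a nominal 1 mg/kg for comparison.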

Cytochrome P450 3A4 = Cytochrome P450 3A4 (Homo sapiens, UniProt P08684); experiment: Inhibition of CYP3A4 (unknown origin); assay type: ADME
Cytochrome P450 3A4, sequence (P08684 whole entry): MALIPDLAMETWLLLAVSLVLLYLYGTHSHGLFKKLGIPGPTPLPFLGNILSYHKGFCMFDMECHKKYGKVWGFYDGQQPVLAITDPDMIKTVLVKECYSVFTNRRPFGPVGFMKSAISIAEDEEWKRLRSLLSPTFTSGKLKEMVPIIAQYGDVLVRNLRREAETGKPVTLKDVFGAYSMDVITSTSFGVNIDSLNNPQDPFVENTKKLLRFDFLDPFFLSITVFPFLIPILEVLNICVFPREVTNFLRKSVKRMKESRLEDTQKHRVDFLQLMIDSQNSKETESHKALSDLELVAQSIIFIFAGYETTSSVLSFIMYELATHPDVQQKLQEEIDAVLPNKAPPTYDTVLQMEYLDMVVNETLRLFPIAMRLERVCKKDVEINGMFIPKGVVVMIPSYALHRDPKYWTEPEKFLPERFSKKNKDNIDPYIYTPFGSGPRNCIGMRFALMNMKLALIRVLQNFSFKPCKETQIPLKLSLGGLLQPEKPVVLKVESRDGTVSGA

[7] = Clearance in human liver microsomes
[8] = Solubility of the compound; assay type: physicochemical
[9] = target: T1, Poly(ADP-ribose) glycohydrolase; experiment: Inhibition of human full length PARG using Bt-NAD ribosylated PARP1 substrate after 10 mins by TR-FRET assay
[10] = AUC in CD1 mouse at 1 mg/kg, iv administered as single dose by LC-MS/MS analysis; assay type: ADME, organism-based; conditions: in vivo; procedure, shortened: as §1
[11] = Clearance in CD1 mouse at 1 mg/kg, iv administered as single dose by LC-MS/MS analysis; assay type: ADME, organism-based; conditions: in vivo; procedure, shortened: as §1
[12] = Clearance in mouse liver microsomes
Cytochrome P450 2C9 = Cytochrome P450 2C9 (Homo sapiens, UniProt P11712); experiment: Inhibition of CYP2C9 (unknown origin); assay type: ADME
Cytochrome P450 2C9, sequence (P11712 whole entry): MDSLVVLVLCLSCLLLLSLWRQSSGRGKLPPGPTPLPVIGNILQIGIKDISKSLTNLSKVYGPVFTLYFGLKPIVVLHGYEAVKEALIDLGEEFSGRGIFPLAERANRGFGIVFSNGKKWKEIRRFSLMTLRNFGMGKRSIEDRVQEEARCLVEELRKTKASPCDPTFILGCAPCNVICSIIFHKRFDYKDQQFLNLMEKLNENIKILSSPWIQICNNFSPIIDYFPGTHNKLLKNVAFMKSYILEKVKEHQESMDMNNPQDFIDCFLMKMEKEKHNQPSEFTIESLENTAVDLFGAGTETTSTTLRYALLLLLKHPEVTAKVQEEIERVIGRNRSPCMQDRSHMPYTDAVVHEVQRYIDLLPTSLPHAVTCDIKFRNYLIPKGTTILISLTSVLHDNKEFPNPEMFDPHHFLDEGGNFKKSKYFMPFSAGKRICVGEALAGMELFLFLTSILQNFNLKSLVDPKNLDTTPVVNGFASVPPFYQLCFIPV

CYP1A = target: T2, CYP1A (Homo sapiens, UniProt P04798+P05177); experiment: Inhibition of CYP1A (unknown origin); assay type: ADME, protein assay
T2 sequence (P04798 whole entry): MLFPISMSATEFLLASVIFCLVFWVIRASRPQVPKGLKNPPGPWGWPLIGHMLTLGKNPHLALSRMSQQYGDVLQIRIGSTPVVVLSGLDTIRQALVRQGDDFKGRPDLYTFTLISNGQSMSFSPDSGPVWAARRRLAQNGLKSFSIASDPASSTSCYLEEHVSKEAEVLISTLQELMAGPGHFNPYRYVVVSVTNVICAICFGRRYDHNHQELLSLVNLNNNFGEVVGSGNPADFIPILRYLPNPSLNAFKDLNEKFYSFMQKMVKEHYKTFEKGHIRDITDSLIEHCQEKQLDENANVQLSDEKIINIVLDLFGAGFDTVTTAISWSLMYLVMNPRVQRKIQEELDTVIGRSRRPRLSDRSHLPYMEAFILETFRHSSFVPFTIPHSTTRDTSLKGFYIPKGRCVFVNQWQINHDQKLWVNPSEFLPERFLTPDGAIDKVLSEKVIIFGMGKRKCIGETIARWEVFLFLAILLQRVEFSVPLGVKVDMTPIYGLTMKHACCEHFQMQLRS
T2 sequence (P05177 whole entry): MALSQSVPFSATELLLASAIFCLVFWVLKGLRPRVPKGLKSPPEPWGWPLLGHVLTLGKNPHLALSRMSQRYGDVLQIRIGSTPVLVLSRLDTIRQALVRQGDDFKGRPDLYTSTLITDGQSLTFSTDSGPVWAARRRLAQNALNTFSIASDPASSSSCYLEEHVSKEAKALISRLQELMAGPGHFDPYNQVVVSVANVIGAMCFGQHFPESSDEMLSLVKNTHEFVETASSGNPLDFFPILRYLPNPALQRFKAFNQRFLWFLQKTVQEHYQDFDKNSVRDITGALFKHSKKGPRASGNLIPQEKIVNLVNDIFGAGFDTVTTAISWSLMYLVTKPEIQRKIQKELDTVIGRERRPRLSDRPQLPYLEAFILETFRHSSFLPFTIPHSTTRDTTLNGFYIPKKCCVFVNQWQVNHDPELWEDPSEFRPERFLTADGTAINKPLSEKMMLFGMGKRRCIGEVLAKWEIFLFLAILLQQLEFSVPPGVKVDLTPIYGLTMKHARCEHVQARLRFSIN

[13] = Apparent permeability across apical to basolateral side in human Caco2 cells; assay type: ADME, cell-based; conditions: Caco-2
[14] = Clearance in mouse hepatocytes assessed per million cells
[15] = Solubility of the compound by turbidimetric method; assay type: physicochemical
HeLa = experiment: Cytotoxicity against human HeLa cells after 72 hrs by Hoechst 33342 staining based assay; assay type: cell-based
[16] = Partition coefficient, log D of compound at pH 7.4; assay type: physicochemical; conditions: octanol/water

T1 sequence (Q86W56 whole entry): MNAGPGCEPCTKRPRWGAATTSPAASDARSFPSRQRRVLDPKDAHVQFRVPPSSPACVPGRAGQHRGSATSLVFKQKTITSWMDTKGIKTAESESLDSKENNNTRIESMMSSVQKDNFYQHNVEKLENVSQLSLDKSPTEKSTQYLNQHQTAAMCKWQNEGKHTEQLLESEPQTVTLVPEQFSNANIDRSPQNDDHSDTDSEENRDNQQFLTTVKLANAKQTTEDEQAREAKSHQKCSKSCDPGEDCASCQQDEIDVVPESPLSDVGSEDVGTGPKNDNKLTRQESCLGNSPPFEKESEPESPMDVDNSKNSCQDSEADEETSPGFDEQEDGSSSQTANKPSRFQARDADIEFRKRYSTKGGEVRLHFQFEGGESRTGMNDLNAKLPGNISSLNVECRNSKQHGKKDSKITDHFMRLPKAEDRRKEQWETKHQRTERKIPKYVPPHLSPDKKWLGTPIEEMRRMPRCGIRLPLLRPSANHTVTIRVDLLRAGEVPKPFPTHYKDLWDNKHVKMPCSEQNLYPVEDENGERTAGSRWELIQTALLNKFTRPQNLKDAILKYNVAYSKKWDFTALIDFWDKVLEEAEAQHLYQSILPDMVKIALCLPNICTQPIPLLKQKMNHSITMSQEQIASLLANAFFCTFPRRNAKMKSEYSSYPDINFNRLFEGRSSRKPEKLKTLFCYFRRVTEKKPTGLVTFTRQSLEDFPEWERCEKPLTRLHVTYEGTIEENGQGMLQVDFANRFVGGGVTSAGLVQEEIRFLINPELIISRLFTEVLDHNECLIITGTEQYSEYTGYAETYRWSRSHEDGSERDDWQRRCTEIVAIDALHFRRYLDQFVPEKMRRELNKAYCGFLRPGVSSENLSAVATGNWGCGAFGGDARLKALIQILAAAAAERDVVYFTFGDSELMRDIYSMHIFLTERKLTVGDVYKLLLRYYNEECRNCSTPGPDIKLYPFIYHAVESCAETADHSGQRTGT

| pEC50 [1] | efflux ratio [2] | half-life [3] | pIC50 (Cytochrome P450 2D6) | Vd [4] | pIC50 (Cytochrome P450 2C19) | bioavailability [6] | pIC50 (Cytochrome P450 3A4) | microsomal CLint [7] | solubility [8] | pEC50 [9] | AUC [10] | clearance [11] | microsomal CLint [12] | pIC50 (Cytochrome P450 2C9) | pIC50 (CYP1A) | Papp A→B [13] | hepatocyte CLint [14] | SMILES | selectivity ratio [5] | further results |
| --- | --- | --- | --- | --- | --- | --- | --- | --- | --- | --- | --- | --- | --- | --- | --- | --- | --- | --- | --- | --- |
| 6.55 | 21 | 12 min | < 4.60 | 2.5 L/kg | < 4.60 | 25% | < 4.60 | 19 µL/min/mg | > 100 µM | 6.47 | 0.09 µg·h/mL | 10 L/h/kg | 22 µL/min/mg | < 4.60 | < 4.60 | 19 nm/s | 25 µL/min/1e6 cells | Cc1cc(Cn2c(=O)c3cc(S(=O)(=O)NC4(C)CC4)ccc3n(CC3COC3)c2=O)on1 | > 100 | – |
| 5.74 | – | – | – | – | – | – | – | – | – | 5.41 | – | – | – | – | – | – | – | Cn1c(=O)c2cc(S(=O)(=O)NC3(C)CC3)ccc2n(C)c1=O | – | solubility kinetic [15]: > 100 µM; Activity (HeLa): > 30 µM; logD [16]: 1.73 |
| 6.60 | 34 | 22 min | < 5.00 | 1.4 L/kg | < 5.00 | 41% | < 5.00 | 9.2 µL/min/mg | > 100 µM | 7.16 | 0.25 µg·h/mL | 4 L/h/kg | 16 µL/min/mg | < 5.00 | < 5.00 | 10 nm/s | 24 µL/min/1e6 cells | Cn1cc(Cn2c(=O)c3cc(S(=O)(=O)NC4(C)CC4)ccc3n(CC3COC3)c2=O)cn1 | > 100 | – |
